ChEMBL document CHEMBL1944542, “Coumarin polysulfides inhibit cell growth and induce apoptosis in HCT116 colon cancer cells” (2012)
Activity calls are given as the source filed them. No cut-off for these calls is given here.

Assays:
HCT-116 [1] = assay: Cytotoxicity against human HCT116 cells expressing p53 assessed as reduction in cell viability at 50 uM from 24 to 48 hrs by MTT assay; type: functional, cell-based
Summary of the method: (§1)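 p53-positive HCT116 cells kept in McCoy's 5A with 10% FCS at 37 °C and 5% CO2. Seeded at 1 x 10^4 per well and incubated overnight. Treated at 12.5–200 µM, DMSO-dissolved, for 8, 24 or 48 h, with 0.05% DMSO control. MTT (5 mg/ml) added for the final 1 h at 37 °C. Formazan dissolved in SDS/DMSO/acetic acid and absorbance read at 595 nm. Means ± SD, n = 3.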

HCT-116 [2] = assay: Cell cycle arrest in human HCT116 cells assessed as accumulation at G1 phase at 25 uM after 24 hrs using propidium iodide staining by cytofluorometry (reference value: 62.34%); type: functional
HCT-116 [3] = assay: Induction of apoptosis in human HCT116 cells assessed as increase in caspase 3/7 activation at 50 uM from 24 to 48 hrs by Western blotting; type: functional, cell-based
Summary of the method: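 HCT116 cells treated with 0 or 50 µM for 24 and 48 h. Lysed on ice in Tris/MgCl2/NP-40/DTT buffer. Separated on 12.5% SDS-PAGE and probed with caspase 3 antibody for full-length protein and cleavage products. Representative of at least 3 blots.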

HCT-116 [4] = assay: Cell cycle arrest in human HCT116 cells assessed as accumulation at S phase at 50 uM after 24 hrs using propidium iodide staining by cytofluorometry (reference value: 4.91%); type: functional
[5] = target: T1, M-phase inducer phosphatase 1 (Homo sapiens) (UniProt P30304); assay: Inhibition of recombinant human GST-tagged cdc25A phosphatase activity using 3-O-methyl fluorescein phosphate at 100 uM
T1 sequence (whole entry): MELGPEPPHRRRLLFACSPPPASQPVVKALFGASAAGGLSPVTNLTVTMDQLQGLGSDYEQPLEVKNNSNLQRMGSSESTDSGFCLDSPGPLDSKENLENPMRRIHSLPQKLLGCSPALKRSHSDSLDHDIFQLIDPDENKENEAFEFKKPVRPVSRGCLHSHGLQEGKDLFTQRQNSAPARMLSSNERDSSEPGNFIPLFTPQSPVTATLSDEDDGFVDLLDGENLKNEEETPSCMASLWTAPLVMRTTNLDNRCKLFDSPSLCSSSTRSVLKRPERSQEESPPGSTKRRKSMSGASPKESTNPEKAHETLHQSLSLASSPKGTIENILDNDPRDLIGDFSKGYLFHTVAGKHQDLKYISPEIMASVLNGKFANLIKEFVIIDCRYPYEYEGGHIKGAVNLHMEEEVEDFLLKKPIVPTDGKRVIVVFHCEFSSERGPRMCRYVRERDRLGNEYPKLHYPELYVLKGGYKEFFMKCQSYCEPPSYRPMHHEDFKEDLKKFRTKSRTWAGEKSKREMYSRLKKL
Summary of the method: (§2)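 Test concentration 100 µM. Fluorescence (ex 475 / em 510 nm) read every 20 min for 2 h at 30 °C. Residual activity expressed relative to DMSO set at 100%.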

HCT-116 [6] = assay: Cell cycle arrest in human HCT116 cells assessed as accumulation at S phase at 25 uM after 24 hrs using propidium iodide staining by cytofluorometry (reference value: 4.91%); type: functional
HCT-116 [7] = assay: Induction of apoptosis in NAC treated human HCT116 cells assessed as PARP cleavage at 50 uM treated 0.5 hrs before NAC challenge measured after 24 to 72 hrs by Western blotting; type: functional, cell-based
Summary of the method: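 HCT116 cells pretreated with 5 mM NAC (water stock) for 0.5 h, then exposed to 50 µM for 24, 48 and 72 h. Cells lysed in RIPA with protease inhibitors. 75 µg protein run on 7.5% SDS-PAGE and blotted to PVDF. PARP probed at 1:1000 overnight at 4 °C. Nucleolin or GAPDH used as loading control.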

[8] = target: T2, M-phase inducer phosphatase 3 (Homo sapiens) (UniProt P30307); assay: Inhibition of recombinant human GST-tagged cdc25C phosphatase activity using 3-O-methyl fluorescein phosphate at 100 uM; summary of the method: as §2
T2 sequence (whole entry): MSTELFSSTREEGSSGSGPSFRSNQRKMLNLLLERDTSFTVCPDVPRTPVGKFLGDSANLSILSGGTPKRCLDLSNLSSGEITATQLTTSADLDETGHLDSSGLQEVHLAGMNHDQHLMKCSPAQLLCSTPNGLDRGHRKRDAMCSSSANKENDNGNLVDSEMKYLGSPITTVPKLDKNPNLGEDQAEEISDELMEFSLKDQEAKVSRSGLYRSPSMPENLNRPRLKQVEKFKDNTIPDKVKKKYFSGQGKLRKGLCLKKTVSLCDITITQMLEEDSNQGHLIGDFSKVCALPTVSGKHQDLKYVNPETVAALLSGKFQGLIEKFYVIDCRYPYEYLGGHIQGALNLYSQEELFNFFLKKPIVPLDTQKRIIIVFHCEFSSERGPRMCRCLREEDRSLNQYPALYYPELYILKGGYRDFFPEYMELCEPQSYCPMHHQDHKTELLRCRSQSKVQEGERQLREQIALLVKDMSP

HCT-116 [9] = assay: Cell cycle arrest in human HCT116 cells assessed as accumulation at G2/M phase at 25 uM after 24 hrs using propidium iodide staining by cytofluorometry (reference value: 23.45%); type: functional
HCT-116 [10] = assay: Induction of apoptosis in human HCT116 cells assessed as decrease in bcl-2 level by Western blotting; type: functional, cell-based; settings: TDE = time-dependent effect
Summary of the method: (§3)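 HCT116 cells left untreated or exposed for 0.5–24 h. 50 µg protein separated on 12.5% SDS-PAGE and transferred to PVDF. bcl-2, bax or cytochrome c antibodies applied at 1:1000 overnight at 4 °C, with GAPDH loading control. For cytochrome c, cytosolic extracts were made by snap-freezing PBS-resuspended cells and clearing at 12500×g.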

HCT-116 [11] = assay: Cell cycle arrest in human HCT116 cells assessed as accumulation at G2/M phase at 50 uM after 24 hrs using propidium iodide staining by cytofluorometry (reference value: 23.45%); type: functional
HCT-116 [12] = assay: Induction of apoptosis in human HCT116 cells assessed as increase in bax level by Western blotting; type: functional, cell-based; settings: TDE = time-dependent effect; summary of the method: as §3
HCT-116 [13] = assay: Cell cycle arrest in human HCT116 cells assessed as accumulation at subG1 phase at 50 uM after 24 hrs using propidium iodide staining by cytofluorometry (reference value: 1.8%); type: functional
HCT-116 [14] = assay: Induction of apoptosis in human HCT116 cells assessed as increase in p53 level at 50 uM from 8 to 48 hrs by Western blotting; type: functional, cell-based
Summary of the method: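 HCT116 cells exposed to 50 µM for 8, 24 and 48 h, with 0.05% DMSO control. Lysates run on SDS-PAGE and blotted with anti-p53 (DO-1) at 1:1000 for 1 h at room temperature. GAPDH used as loading control.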

HCT-116 [15] = assay: Cytotoxicity against human HCT116 cells expressing p53 assessed as reduction in cell viability at 50 uM by MTT assay; type: functional, cell-based; settings: TDE = time-dependent effect; summary of the method: as §1
HCT-116 [16] = assay: Cytotoxicity against human HCT116 cells expressing p53 assessed as reduction in cell viability at 50 uM after 24 hrs by MTT assay; type: functional; summary of the method: as §1
HCT-116 [17] = assay: Cytotoxicity against human HCT116 cells expressing p53 assessed as reduction in cell viability after 24 hrs by MTT assay; type: functional, cell-based; summary of the method: as §1
HCT-116 [18] = assay: Cytotoxicity against human HCT116 cells expressing p53 assessed as reduction in cell viability at 25 uM after 24 hrs by MTT assay; type: functional; summary of the method: as §1
HCT-116 [19] = assay: Induction of apoptosis in human HCT116 cells assessed as decrease in cdc25C level at 50 uM by Western blotting; type: functional, cell-based; settings: TDE = time-dependent effect
HCT-116 [20] = assay: Induction of apoptosis in human HCT116 cells assessed as PARP cleavage at 50 uM from 24 to 72 hrs by Western blotting; type: functional, cell-based
Summary of the method: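 HCT116 cells exposed to 50 µM for 24, 48 and 72 h, with 0.05% DMSO control. RIPA lysates (75 µg) run on 7.5% SDS-PAGE and transferred to PVDF. Anti-PARP blot, with nucleolin as loading control. Cleavage read as the 116 kDa band converting to 89 kDa.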

HCT-116 [21] = assay: Induction of apoptosis in human HCT116 cells assessed as increase in release of cytochrome C into cytosol by Western blotting; type: functional, cell-based; summary of the method: as §3
HCT-116 [22] = assay: Cytotoxicity against human HCT116 cells expressing p53 assessed as cell viability at 50 uM after 48 hrs by MTT assay; type: functional; settings: HCT-116, 48 h, read-out: Activity; summary of the method: as §1
HCT-116 [23] = assay: Induction of apoptosis in human HCT116 cells assessed as increase in gammaH2AX level at 50 uM from 24 to 72 hrs by Western blotting; type: functional, cell-based
HCT-116 [24] = assay: Cytotoxicity against human HCT116 cells expressing p53 assessed as reduction in cell viability at 100 to 200 uM after 24 hrs by MTT assay; type: functional, cell-based; summary of the method: as §1
HCT-116 [25] = assay: Cell cycle arrest in human HCT116 cells assessed as accumulation at G1 phase at 50 uM after 24 hrs using propidium iodide staining by cytofluorometry (reference value: 62.34%); type: functional
HCT-116 [26] = assay: Cell cycle arrest in human HCT116 cells assessed as accumulation at subG1 phase at 25 uM after 24 hrs using propidium iodide staining by cytofluorometry (reference value: 1.8%); type: functional
HCT-116 [27] = assay: Induction of apoptosis in human HCT116 cells assessed as PARP cleavage at 50 uM from 24 to 48 hrs by Western blotting; type: functional, cell-based
Summary of the method: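 HCT116 cells (McCoy's 5A, 10% FCS, 37 °C, 5% CO2) exposed to 50 µM compound (DMSO stock; 0.05% DMSO control) for 24, 48 and 72 h. Total extract in RIPA buffer with protease inhibitors, 75 µg protein run on 7.5% SDS-PAGE, blotted to PVDF. Anti-PARP 1:1000 overnight at 4 °C. 116 kDa full-length and 89 kDa cleaved bands scored. Nucleolin as loading control.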

LNCaP = assay: Induction of apoptosis in human LNCAP cells assessed as increase in caspase 3/7 activation at 20 ug/ml after 24 hrs by Western blotting; type: functional, cell-based
Summary of the method: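 LNCaP cells grown in RPMI 1640 with 10% FCS, then treated with 20 µg/ml doxorubicin (water stock) for 24 h or left untreated. Lysates run on 12.5% SDS-PAGE and probed for full-length and cleaved caspase 3.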

| Compound | Activity (HCT-116 [1]) | inhibition [5] | inhibition [8] | Activity (HCT-116 [14]) | Activity (HCT-116 [15]) | Activity (HCT-116 [16]) [%] | Activity (HCT-116 [17]) | Activity (HCT-116 [18]) [%] | Activity (HCT-116 [20]) | viability at 50 µM (HCT-116 [22]) [%] | Activity (HCT-116 [23]) | Activity (HCT-116 [24]) | Activity (HCT-116 [27]) | other results |
| --- | --- | --- | --- | --- | --- | --- | --- | --- | --- | --- | --- | --- | --- | --- |
| C=CCSSSSCC=C | Active |  |  |  |  |  |  |  |  |  |  |  |  |  |
| COc1ccc2c(CSSSCc3cc(=O)oc4cc(OC)ccc34)cc(=O)oc2c1 |  | Active | Active | Active | tde | 50 | Dose-dependent effect | 22 | Active | 20 | Active | Active |  | Activity (HCT-116 [2]): 14.33%; Activity (HCT-116 [3]): Active; Activity (HCT-116 [4]): 3.9%; Activity (HCT-116 [6]): 4.61%; Activity (HCT-116 [7]): inactive; Activity (HCT-116 [9]): 66.07%; Activity (HCT-116 [10]): tde; Activity (HCT-116 [11]): 63.19%; Activity (HCT-116 [12]): tde; Activity (HCT-116 [13]): 10.43%; Activity (HCT-116 [19]): tde; Activity (HCT-116 [21]): Active; Activity (HCT-116 [25]): 13.59%; Activity (HCT-116 [26]): 12.28% |
| C=CCSSCC=C | Active |  |  |  |  |  |  |  |  |  |  |  | Active |  |
| COc1cc(N(C)C)cc(CN(C)CCc2ccc([N+](=O)[O-])cc2)c1O |  | Active | Active |  |  |  |  |  |  |  |  |  |  |  |
| COc1cccc2c1C(=O)c1c(O)c3c(c(O)c1C2=O)C[C@@](O)(C(=O)CO)C[C@@H]3O[C@H]1C[C@H](N)[C@H](O)[C@H](C)O1 |  |  |  |  |  |  |  |  |  |  |  |  |  | Activity (LNCaP): Active |
| COc1ccc2c(CSSCc3cc(=O)oc4cc(OC)ccc34)cc(=O)oc2c1 | Active | Active | Active | Active | tde | 50 | Dose-dependent effect | 30 | Active | 20 | Active | Active | Active |  |
